Test results reported in ChEMBL document CHEMBL1136156, “A specific anti-Helicobacter pylori agent NE2001: synthesis and its effect on the growth of H. pylori” (2003).
In brackets after ≈: the same amount, converted by molar mass.

Legend:
Format in all cases: functional
Escherichia coli = experiment: Antibacterial activity against Escherichia coli K-12 was determined
Procedure, shortened: (§1)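 Agar dilution MIC on Mueller–Hinton agar for reference strains of other species. Compounds were dissolved in DMSO and serially diluted two-fold. Strains were stored at -80 °C before testing. MIC was taken as the minimum concentration completely inhibiting growth.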

Helicobacter pylori [1] = experiment: Antibacterial activity against Helicobacter pylori ATCC 43504 was determined
Procedure, shortened: (§2)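 Agar dilution MIC on Columbia agar with 7% defibrinated sheep blood. Compounds were dissolved in DMSO and serially diluted two-fold. Inoculum was grown 24 h at 37 °C in Brucella broth with 5% fetal bovine serum under microaerophilic gas (5% O2, 10% CO2, 85% N2) and adjusted to about 10^8 CFU/mL, then streaked onto ~2 cm squares. Plates were incubated microaerophilically for 3 days at 37 °C. MIC was the lowest concentration giving complete growth inhibition.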

Staphylococcus aureus = experiment: Antibacterial activity against Staphylococcus aureus 209P JC was determined; procedure, shortened: as §1
Enterococcus faecalis = experiment: Antibacterial activity against Enterococcus faecalis was determined; procedure, shortened: as §1
Helicobacter pylori [2] = experiment: Antibacterial activity against Helicobacter pylori HP0019 was determined; procedure, shortened: as §2
Helicobacter pylori [3] = experiment: Antibacterial activity against Helicobacter pylori HP003 was determined; procedure, shortened: as §2
Helicobacter pylori [4] = experiment: Antibacterial activity against Helicobacter pylori HP004 was determined
Procedure, shortened: (§3)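 Agar dilution MIC on Columbia agar with 7% defibrinated sheep blood. Compounds dissolved in DMSO and serially diluted twofold. Inoculum was H. pylori grown 24 h at 37 °C in Brucella broth with 5% fetal bovine serum under microaerophilic gas (5% O2, 10% CO2, 85% N2), adjusted to about 10^8 CFU/mL and streaked by loop. Plates were incubated microaerophilically for 3 days at 37 °C. MIC taken as the lowest concentration giving complete growth inhibition.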

Helicobacter pylori [5] = experiment: Antibacterial activity against Helicobacter pylori HP007 was determined; procedure, shortened: as §2
Helicobacter pylori [6] = experiment: Antibacterial activity against Helicobacter pylori HP008 was determined; procedure, shortened: as §2
Helicobacter pylori [7] = experiment: Antibacterial activity against Helicobacter pylori HP020 was determined; procedure, shortened: as §3
Helicobacter pylori [8] = experiment: Antibacterial activity against Helicobacter pylori HP021 was determined; procedure, shortened: as §2
Helicobacter pylori [9] = experiment: Antibacterial activity against Helicobacter pylori HP022 was determined; procedure, shortened: as §2
Helicobacter pylori [10] = experiment: Antibacterial activity against Helicobacter pylori HP001 was determined; procedure, shortened: as §2
Helicobacter pylori [11] = experiment: Antibacterial activity against Helicobacter pylori HP0016 was determined; procedure, shortened: as §2
Helicobacter pylori [12] = experiment: Antibacterial activity against Helicobacter pylori HP0017 was determined; procedure, shortened: as §2
Helicobacter pylori [13] = experiment: Antibacterial activity against Helicobacter pylori HP0018 was determined; procedure, shortened: as §3
Klebsiella pneumoniae = experiment: Antibacterial activity against Klebsiella pneumoniae was determined; procedure, shortened: as §1
Morganella morganii = experiment: Antibacterial activity against Morganella morganii was determined; procedure, shortened: as §1
[14] = system: Staphylococcus epidermidis; experiment: Antibacterial activity against Staphylococcus epidermidis was determined; procedure, shortened: as §1

Row | MIC (Escherichia coli) | MIC (Helicobacter pylori [1]) | MIC (Staphylococcus aureus) | Structure (SMILES) | MIC (Enterococcus faecalis) | MIC (Helicobacter pylori [2]) | MIC (Helicobacter pylori [3]) | MIC (Helicobacter pylori [4]) | MIC (Helicobacter pylori [5]) | MIC (Helicobacter pylori [6]) | MIC (Helicobacter pylori [7]) | MIC (Helicobacter pylori [8]) | MIC (Helicobacter pylori [9]) | MIC (Helicobacter pylori [10]) | MIC (Helicobacter pylori [11]) | MIC (Helicobacter pylori [12]) | MIC (Helicobacter pylori [13]) | MIC (Klebsiella pneumoniae) | MIC (Morganella morganii) | MIC [14]
1 | > 64 µg/mL | 0.8 µg/mL | > 64 µg/mL | Cc1ccc(COC(=O)c2ccc(-c3ccc(OC(=O)c4ccc(CN=C(N)N)cc4)cc3)cc2)cc1.Cl | > 64 µg/mL | 1.6 µg/mL | 0.8 µg/mL | 0.8 µg/mL | 0.8 µg/mL | 0.8 µg/mL | 0.8 µg/mL | 0.8 µg/mL | 0.8 µg/mL | 0.4 µg/mL | 0.8 µg/mL | 1.6 µg/mL | 0.4 µg/mL | > 64 µg/mL | > 64 µg/mL | > 64 µg/mL
2 | > 64 µg/mL | 8 µg/mL (≈ 25.1 µM) | > 64 µg/mL | Cc1ccc(COC(=O)c2ccc(-c3ccc(O)cc3)cc2)cc1 |  |  |  |  |  |  |  |  |  |  |  |  |  |  |  | 
3 | > 64 µg/mL | > 64 µg/mL | > 64 µg/mL | O=C(O)c1ccc(-c2ccc(O)cc2)cc1 |  |  |  |  |  |  |  |  |  |  |  |  |  |  |  | 
4 | > 64 µg/mL | > 64 µg/mL | > 64 µg/mL | COC(=O)c1ccc(-c2ccc(O)cc2)cc1 |  |  |  |  |  |  |  |  |  |  |  |  |  |  |  | 

The remaining lines, values behind:

Row | Structure (SMILES) | MIC (Escherichia coli) | MIC (Helicobacter pylori [1]) | MIC (Staphylococcus aureus) | MIC (Enterococcus faecalis) | MIC (Helicobacter pylori [2]) | MIC (Helicobacter pylori [3]) | MIC (Helicobacter pylori [4]) | MIC (Helicobacter pylori [5]) | MIC (Helicobacter pylori [6]) | MIC (Helicobacter pylori [7]) | MIC (Helicobacter pylori [8]) | MIC (Helicobacter pylori [9]) | MIC (Helicobacter pylori [10]) | MIC (Helicobacter pylori [11]) | MIC (Helicobacter pylori [12]) | MIC (Helicobacter pylori [13]) | MIC (Klebsiella pneumoniae) | MIC (Morganella morganii) | MIC [14]
5 | Cl.N=C(N)NCc1ccc(C(=O)Oc2ccccc2)cc1 | > 64 µg/mL | 16 µg/mL | > 64 µg/mL |  |  |  |  |  |  |  |  |  |  |  |  |  |  |  | 
6 | Cl.N=C(N)NCc1ccc(C(=O)O)cc1 | > 64 µg/mL | > 64 µg/mL | > 64 µg/mL |  |  |  |  |  |  |  |  |  |  |  |  |  |  |  | 
7 | Cl.N=C(N)NCc1ccc(C(=O)Nc2ccccc2)cc1 | > 64 µg/mL | > 64 µg/mL | > 64 µg/mL |  |  |  |  |  |  |  |  |  |  |  |  |  |  |  | 
8 | Cc1ccc(CO)cc1 | > 64 µg/mL | > 64 µg/mL | > 64 µg/mL |  |  |  |  |  |  |  |  |  |  |  |  |  |  |  | 
9 | NCc1ccc(C(=O)O)cc1 [AMINOMETHYLBENZOIC ACID] | > 64 µg/mL | > 64 µg/mL | > 64 µg/mL |  |  |  |  |  |  |  |  |  |  |  |  |  |  |  | 
10 | CC1(C)S[C@@H]2[C@H](NC(=O)[C@H](N)c3ccc(O)cc3)C(=O)N2[C@H]1C(=O)O [AMOXICILLIN] | 1.6 µg/mL (≈ 4.38 µM) | 0.05 µg/mL (≈ 0.137 µM) | 0.2 µg/mL (≈ 0.547 µM) | 0.78 µg/mL (≈ 2.13 µM) | 0.05 µg/mL (≈ 0.137 µM) | 0.05 µg/mL (≈ 0.137 µM) | 0.05 µg/mL (≈ 0.137 µM) | 0.05 µg/mL (≈ 0.137 µM) | 0.05 µg/mL (≈ 0.137 µM) | 0.05 µg/mL (≈ 0.137 µM) | 0.025 µg/mL (≈ 0.0684 µM) | 0.025 µg/mL (≈ 0.0684 µM) | 0.025 µg/mL (≈ 0.0684 µM) | 0.05 µg/mL (≈ 0.137 µM) | 0.025 µg/mL (≈ 0.0684 µM) | 0.05 µg/mL (≈ 0.137 µM) | 50 µg/mL (≈ 137 µM) | > 100 µg/mL | 0.78 µg/mL (≈ 2.13 µM)
11 | Cc1ncc([N+](=O)[O-])n1CCO [METRONIDAZOLE] | > 100 µg/mL | 64 µg/mL (≈ 374 µM) | > 100 µg/mL | > 100 µg/mL | 32 µg/mL (≈ 187 µM) | 2 µg/mL (≈ 11.7 µM) | 8 µg/mL (≈ 46.7 µM) | 16 µg/mL (≈ 93.5 µM) | 32 µg/mL (≈ 187 µM) | 128 µg/mL (≈ 748 µM) | 32 µg/mL (≈ 187 µM) | 16 µg/mL (≈ 93.5 µM) | 4 µg/mL (≈ 23.4 µM) | 32 µg/mL (≈ 187 µM) | 64 µg/mL (≈ 374 µM) | 8 µg/mL (≈ 46.7 µM) | > 100 µg/mL | > 100 µg/mL | > 100 µg/mL
